Variants at the floor of the assay were thinned out.
B1: tRNA (parent)
chain: GUUCCGUUGGCGUAAUGGUAACGCGUCUCCCUCCUAAGGAGAAGACUGCGGGUUCGAGUCCCGUACGGAACG

Variants of: B1
Assay: yeast fitness relative to wild type (ratio to wild type); higher = fitter; tRNA-Arg(CCU), competitive growth, 37 C, YPD
Outline: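 The tRNA-Arg(CCU) gene variants were made by chemical synthesis with a 3% per-site mutation rate at 69 sites and inserted at the native genomic locus of Saccharomyces cerevisiae. After pooling, the strains were competed in YPD at 37°C for 24 hours in six parallel replicates. Gene amplicons from the start population and each end population were read by 100-nucleotide paired-end sequencing, and Darwinian fitness relative to wild type was taken from genotype frequency changes. Genotypes needed ≥ 100 starting reads, and estimates < 0.5 were set to 0.5.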

Row | Variant | yeast fitness
1 | G6A A37C A42C A69C | ≤ 0.5
2 | C5U U28C | 0.976
3 | C5U U28G | 0.71
4 | C5U U28A | 0.864
5 | C5U U13A A57U | 0.573
6 | G6A A20G C46U | 0.723
7 | G6A A15G | 0.712
8 | G6A A15U | 0.628
9 | G6A A15C | 0.601
10 | C5U U28A G41A U54C | ≤ 0.5
11 | G6A A15C C27G G44C C49A U64A | 0.538
12 | G6A A20C C49G G50C | ≤ 0.5
13 | C5U U8A A70C | 0.583
14 | C5U U26G A43C C62G G63A C66G A69G | 0.549
15 | C5U U7C G52C A57U C62U C66G | ≤ 0.5
16 | C5U U19G C66A | 0.531
17 | C5U U35C A45C | 0.743
18 | C5U U26A C33G C46U C55G C66A | 0.539
19 | C5U U8A C11U U35G A43U C46G U53C A69C | ≤ 0.5
20 | C5U U7G C34G G44A U59G G68U | ≤ 0.5
21 | G6A A20C C55A G68A | ≤ 0.5

Row | Variant | yeast fitness
22 | C5U U13A C22U C30A A37G G41C C46G | ≤ 0.5
23 | C5U U47C U54C C55G | ≤ 0.5
24 | C5U G67A A69U | ≤ 0.5
25 | C5U U16G C24U | 0.776
26 | G6A A20G C31G C46U | 0.58
27 | C5U U16G C34U A40G A43G C62A A69C | 0.565
28 | C5U U8A G18C | 0.577
29 | G6A A21C A43U | 0.528
30 | C5U U13G C27U C29A A36U A40C G52C | ≤ 0.5
31 | G6A A21G G58C U59C | 0.661
32 | C5U U13C A20C A36G G52C | ≤ 0.5
33 | C5U U13A G58C | 0.63
34 | C5U U8C A36G C60A | ≤ 0.5
35 | C5U U16A C34A G63A | ≤ 0.5
36 | G6A A15C C29U | ≤ 0.5
37 | C5U U7C A15U A40U U59A A65U G68A | 0.542
38 | C5U U13G C33A A37C C61U | ≤ 0.5
39 | G6A A15C C33U G39C C62G G68C | ≤ 0.5
40 | G6A A20U C27A | ≤ 0.5
41 | C5U U16C C22G C29G | ≤ 0.5
42 | C5U U7C C30G A42C | 0.565

Row | Variant | yeast fitness
43 | C5U U16A A42U | 0.666
44 | C5U U28A G41A C66U | 0.542
45 | C5U U35C U54C C55A | ≤ 0.5
46 | C5U G58C C66G | ≤ 0.5
47 | C5U U7A C33A A45C | 0.573
48 | G6A A15C C60A C62U | ≤ 0.5
49 | G6A A15C A20U C29U | ≤ 0.5
50 | C5U U8C G17C C31A G68A | ≤ 0.5
51 | G6A A15U C27A A65C A69C | ≤ 0.5
52 | C5U U32C C49U A57C | ≤ 0.5
53 | G6A A20G A36G C49G C62A C66U | ≤ 0.5
54 | G6A A14C A42U C62A C66U | ≤ 0.5
55 | C5U U19A G25C C29A A43U | ≤ 0.5
56 | C5U U13G C55U G67C | ≤ 0.5
57 | C5U U7A G18U U28A | ≤ 0.5
58 | G6A A20C A45U C46U A57C | 0.501
59 | G6A A15U A20U G38C | ≤ 0.5
60 | C5U U7A C30A G56C C66G | ≤ 0.5
61 | G6A A15C C22G C33U U59G C62G | 0.634
62 | C5U U47C A57C | ≤ 0.5
63 | C5U U16G U64C | 0.932

Row | Variant | yeast fitness
64 | C5U U7A C33U A42C U64C A70G | ≤ 0.5
65 | C5U U16C A20G C29A | ≤ 0.5
66 | C5U U32C G39A | 0.584
67 | G6A A14G | 0.844
68 | G6A A20C C66U | 0.889
69 | C5U U35C A43U A70G | ≤ 0.5
70 | C5U U7G C62A | ≤ 0.5
71 | C5U U16C C30A C31U | ≤ 0.5
72 | C5U U13A A15G G50C A57G | 0.536
73 | C5U U19G G67A | 0.649
74 | C5U U28G A42C | ≤ 0.5
75 | G6A A21G U32C U59G C66U A70C | ≤ 0.5
76 | G6A A15G C46A A69U | ≤ 0.5
77 | G6A A20C A70G | 0.718
78 | G6A A36U A40G G44U U54C | ≤ 0.5
79 | C5U G58C U59C | 0.675
80 | G6A A15G U19C C22A | ≤ 0.5
81 | C5U U16C C24U A42C A57U | ≤ 0.5
82 | C5U U19A A20U G48A C60A | ≤ 0.5
83 | C5U G56C A57U | ≤ 0.5
